The text below walks through data of article PMC7302971 (Bioorganic chemistry, 2020).

One experiment has as its system KCL-22 leukemia cells. Nature of the experiment: Differential Nuclear Staining. In kind it is cell-based, human. As to conditions: for cell death at 100 μM: KCL22, DNS assay, 48 h. A digest of the protocol:
(§1)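 Cells were seeded at 10,000/well and exposed to test compound for 48 h at 1% (v/v) final DMSO. The first screen used a single concentration with controls in quadruplicate. Dose-response used 0.5–100 μM in triplicate. Controls: DMSO vehicle, hydrogen peroxide (positive), untreated (negative). Hoechst 33342 plus PI were added 2 h before automated imaging, and colocalised signal was scored as dead. […] Two-tailed t-test versus DMSO.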

The next experiment deals with HDAC4 (Homo sapiens, UniProt P56524). Nature of the experiment: HDAC enzyme activity assay. Conditions: for remaining activity at 50 µM: read-out: Residual HDAC4 activity at 50 μM. Type of experiment: biochemical. The method in brief: (§2)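 HDAC4 and HDAC8 were in-house recombinant enzymes. Each was preincubated with inhibitor, either a single 50 μM screen or serial dilutions, for 60 min at 30 °C in Tris-HCl pH 8.0/KCl/Pluronic buffer. Substrate was 20 μM Boc-Lys(trifluoroacetyl)-AMC for 60 min at 30 °C, stopped with 1.7 μM SATFMK, and developed with trypsin. AMC fluorescence was read at 350/450 nm and reported as residual activity or as IC50 from a four-parameter logistic fit.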
HDAC4, sequence (P56524 648-1057 limits assumed): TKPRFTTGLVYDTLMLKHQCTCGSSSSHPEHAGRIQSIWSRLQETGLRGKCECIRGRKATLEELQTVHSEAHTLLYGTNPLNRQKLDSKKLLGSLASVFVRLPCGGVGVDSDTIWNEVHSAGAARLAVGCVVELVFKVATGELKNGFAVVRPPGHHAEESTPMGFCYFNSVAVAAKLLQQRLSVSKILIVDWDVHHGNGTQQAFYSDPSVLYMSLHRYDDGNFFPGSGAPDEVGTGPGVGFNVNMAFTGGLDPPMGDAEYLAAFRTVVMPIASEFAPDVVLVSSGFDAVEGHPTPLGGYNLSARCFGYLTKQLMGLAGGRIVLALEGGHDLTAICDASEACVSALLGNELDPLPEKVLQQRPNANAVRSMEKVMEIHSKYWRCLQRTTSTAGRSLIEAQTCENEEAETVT

Another experiment relates to K-562 leukemia cells. Nature of the experiment: Differential Nuclear Staining. Type of experiment: cell-based, human. Conditions: for cell death at 100 μM: K562, DNS assay, 48 h; for CC50: Homo sapiens, K562, 48 h. A digest of the protocol: as §1
Experiment [1] addresses T1, HDAC8 (Homo sapiens, UniProt Q9BY41).
T1 sequence (Q9BY41 1-377): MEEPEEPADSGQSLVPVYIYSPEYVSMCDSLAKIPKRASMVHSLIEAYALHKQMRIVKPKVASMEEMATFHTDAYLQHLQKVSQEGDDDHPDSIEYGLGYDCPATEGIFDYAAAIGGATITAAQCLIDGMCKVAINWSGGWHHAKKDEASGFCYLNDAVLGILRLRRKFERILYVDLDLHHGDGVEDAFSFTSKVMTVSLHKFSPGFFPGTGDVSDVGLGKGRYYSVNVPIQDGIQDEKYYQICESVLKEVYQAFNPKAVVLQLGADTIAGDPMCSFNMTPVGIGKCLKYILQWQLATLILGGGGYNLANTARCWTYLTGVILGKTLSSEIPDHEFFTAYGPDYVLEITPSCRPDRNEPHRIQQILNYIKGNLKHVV
Nature of the experiment: HDAC enzyme activity assay. In kind it is biochemical. Conditions: for remaining activity at 50 µM: read-out: Residual HDAC8 activity at 50 μM. The method in brief:
as §2

Another experiment has as its system CEM leukemia cells. Nature of the experiment: Differential Nuclear Staining. Type of experiment: cell-based, human. Conditions: 48 h; for CC50: Homo sapiens; for cell death at 100 μM: CEM, DNS assay. The method in brief:
as §1

Experiment [2] concerns the target T1, HDAC8. Nature of the experiment: Thermal shift assay. In kind it is binding.

Each structure is given as a SMILES string.

Usually IC50 stands for the concentration that gives 50% inhibition. What is called CC50 is the concentration at which the toxic effect on the cells reaches its halfway point. As for `O=C(CN1C(=O)SC(=Cc2ccccn2)C1=O)Nc1ccc(Cl)c(Cl)c1` [Compound P8, N-(3,4-dichlorophenyl)-2-(2,4-dioxo-5-(pyridin-2-ylmethylene)thiazolidin-3-yl)acetamide], the entries for the “cell death at 100 μM” value in the experiment on KCL-22 leukemia cells and with K-562 leukemia cells were 29.22% cell death at 100 μM and 40.28% cell death at 100 μM, respectively. Also, the IC50 on HDAC4 and against HDAC8 [1] was over 50 µM in each case. For the same compound, the remaining activity at 50 µM on HDAC4 was 100%; on HDAC8 [1], 82%. In the experiment with CEM leukemia cells, this compound displayed a CC50 of 36.9 ± 1.11 µM.
As to `Cc1ccc(NC(=O)CN2C(=O)SC(=Cc3ccccn3)C2=O)cc1` [Compound P12, 2-(2,4-dioxo-5-(pyridin-2-ylmethylene)thiazolidin-3-yl)-N-(p-tolyl)acetamide], the “cell death at 100 μM” value in the experiment on KCL-22 leukemia cells is on record as 24.81% cell death at 100 μM; with K-562 leukemia cells, 39.42% cell death at 100 μM; in the experiment with CEM leukemia cells it was 38.67% cell death at 100 μM. Besides, the remaining activity at 50 µM on HDAC4 amounted to 100%; on HDAC8 [1], 75%. For the same compound, the “Thermal shift (ΔT), stabilizing effect on HDAC8” value (shortened to “Thermal shift (ΔT)”) at HDAC8 [2] is “did not confer significant stability to the protein”. For the same compound, the IC50 against HDAC8 [1] was found to be 47 ± 1.1 µM.
As to `O=C(CN1C(=O)SC(=Cc2ccccn2)C1=O)Nc1ccc(Br)c(Br)c1` [Compound P25, N-(3,4-dibromophenyl)-2-(2,4-dioxo-5-(pyridin-2-ylmethylene)thiazolidin-3-yl)acetamide], the CC50 in the experiment on KCL-22 leukemia cells (Homo sapiens, KCL-22, 48 h) came out at 82.2 ± 0.32 µM; in the experiment with K-562 leukemia cells it was 65.6 ± 1.13 µM; in the experiment with CEM leukemia cells, 39 ± 1.69 µM. The IC50 against HDAC4 and against HDAC8 [1] was over 50 µM throughout. The remaining activity at 50 µM came out at 86% on HDAC4 and 89% at HDAC8 [1].
Take `O=C(CN1C(=O)SC(=Cc2ccccn2)C1=O)Nc1cc(C(F)(F)F)ccc1Cl` [Compound P9, N-(2-chloro-5-(trifluoromethyl)phenyl)-2-(2,4-dioxo-5-(pyridin-2-ylmethylene)thiazolidin-3-yl)acetamide]: the “cell death at 100 μM” value in the experiment with KCL-22 leukemia cells is given as 6.54% cell death at 100 μM; in the experiment on CEM leukemia cells, 4.80% cell death at 100 μM. Moreover, the remaining activity at 50 µM was 100% on HDAC4 and 38% on HDAC8 [1]. The “Thermal shift (ΔT)” value on HDAC8 [2] is reported as “did not confer significant stability to the protein”. In the experiment with K-562 leukemia cells, this compound yielded a CC50 of 102 ± 2.45 µM.
For the compound `O=C(CN1C(=O)SC(=Cc2ccccn2)C1=O)Nc1ccc(F)cc1F` [Compound P5, N-(2,4-difluorophenyl)-2-(2,4-dioxo-5-(pyridin-2-ylmethylene)thiazolidin-3-yl)acetamide], the IC50 on HDAC4 is 50 µM; against HDAC8 [1], over 50 µM. Further, the remaining activity at 50 µM came to 59% on HDAC4 and 80% at HDAC8 [1]. Further, the “Thermal shift (ΔT)” value at HDAC8 [2] is given as “did not confer significant stability to the protein”.
